Data reported in ChEMBL document CHEMBL4819129, “Design, synthesis and lipid-lowering activities of penipyridone derivatives” (Bioorg Med Chem, 2021).
The source made the active and inactive calls. The rule behind the calls is not given here.

Assays:
HepG2 [1] = assay: Hypolipidemic activity in human HepG2 cells assessed as inhibition of oleic acid-induced lipid accumulation at 10 uM; type: functional, cell-based
Procedure, shortened: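 Oleic acid-induced lipid accumulation in HepG2; cells given 100 μM oleic acid with or without compound at 10 μM in DMSO; DMSO-only and OA-only controls, Simvastatin 10 μM positive control. Lipid quantified by oil red O staining. Mean ± SD, n = 4–6, at least three independent experiments.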

HepG2 [2] = assay: Cytotoxicity against human HepG2 cells assessed as reduction in cell viability at 100 uM by MTT assay; type: cell-based; settings: hepg2, 100 µM
Procedure, shortened: (§1)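 MTT viability in HepG2 seeded at 1.2 × 10⁴ cells/well, grown 24 h, then given serial dilutions from DMSO stocks (0.22 μm-filtered) in DMEM + 10% FBS, DMSO as control; 48 h at 37 °C. MTT 5 mg/mL in PBS added for 4 h, formazan dissolved in 10% SDS/0.01 N HCl, A490 read; DMSO wells = 100% viable. Mean ± SD, n = 6.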

HepG2 [3] = assay: Hypolipidemic activity against oleic acid-induced lipid accumulation in human HepG2 cell model assessed as decrease in total cholestrol level at 10 uM measured after 24 hrs; type: functional; design: scale not given: the % may be the effect or the level left
Procedure, shortened: (§2)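 HepG2 in 12-well plates at 2 × 10⁵ cells/well, 37 °C; after 24 h, co-treated 24 h with 100 μmol/L oleic acid plus compound (DMSO vehicle) or Simvastatin 10 μM. Cells rinsed twice in PBS, lysed on ice 20 min, and triglyceride and total cholesterol contents measured. OA-only cells served as reference. Mean ± SD, n = 4.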

HepG2 [4] = assay: Hypolipidemic activity against oleic acid-induced lipid accumulation in human HepG2 cell model assessed as decrease in triglycerides level at 10 uM measured after 24 hrs; type: functional; design: scale not given: the % may be the effect or the level left; procedure, shortened: as §2
HepG2 [5] = assay: Hypolipidemic activity against oleic acid-induced lipid accumulation in human HepG2 cell model assessed as decrease in total cholestrol level at 5 uM measured after 24 hrs; type: functional; design: scale not given: the % may be the effect or the level left; procedure, shortened: as §2
HepG2 [6] = assay: Hypolipidemic activity against oleic acid-induced lipid accumulation in human HepG2 cell model assessed as decrease in total cholestrol level at 20 uM measured after 24 hrs; type: functional; design: scale not given: the % may be the effect or the level left; procedure, shortened: as §2
HepG2 [7] = assay: Hypolipidemic activity against oleic acid-induced lipid accumulation in human HepG2 cell model assessed as decrease in triglycerides level at 20 uM measured after 24 hrs; type: functional; design: scale not given: the % may be the effect or the level left; procedure, shortened: as §2
HepG2 [8] = assay: Hypolipidemic activity in human HepG2 cells assessed as inhibition of oleic acid-induced triglyceride accumulation at 10 uM after 24 hrs; type: functional, cell-based; procedure, shortened: as §2
HepG2 [9] = assay: Hypolipidemic activity in human HepG2 cells assessed as reduction in OA-induced lipid accumulation incubated for 1 hrs by Oil Red O staining based assay; type: functional, cell-based; settings: time 24.0 hrs, in the assay text read “24 hrs” for “1 hrs”
Procedure, shortened: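 Oil red O: HepG2 fixed in 10% neutral formalin 1 h at room temperature, PBS-washed, stained 1 h with 0.5% oil red O in 60% isopropanol, water-washed and imaged (40×). For quantification, stained lipid droplets (30 min) washed with 70% ethanol and absorbance read at 358 nm.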

HepG2 [10] = assay: Cytotoxicity against human HepG2 cells assessed as reduction in cell viability at 400 uM incubated for 48 hrs by MTT assay; type: cell-based; settings: hepg2, 48 h; procedure, shortened: as §1

Compound	Activity (HepG2 [1])	other results
COc1ccc(Cn2cc(C(N)=O)c(=O)cc2[C@@H](OC(C)=O)c2ccccc2)cc1	inactive	
CC(=O)O[C@@H](c1ccccc1)c1cc(OCc2ccccc2)c(C(N)=O)cn1	inactive	
NC(=O)c1cnc([C@@H](O)c2ccccc2)cc1OCCO	inactive	
COCCOc1cc([C@@H](OC(C)=O)c2ccccc2)ncc1C(N)=O	inactive	
CC(=O)O[C@@H](c1ccccc1)c1cc(=O)c(C(N)=O)cn1CCN(C)C	Active	Activity (HepG2 [2]): Non-Toxic
CC(C)CC(=O)O[C@@H](c1ccccc1)c1cc(OCCO)c(C(N)=O)cn1	inactive	
CC(=O)O[C@@H](c1ccccc1)c1cc(=O)c(C(=O)NC(=O)CC(C)C)cn1CCO	Active	
CC(=O)O[C@@H](c1ccccc1)c1cc(=O)c(C(N)=O)cn1Cc1ccccc1	inactive	
CC(=O)O[C@@H](c1ccccc1)c1cc(=O)c(C(N)=O)cn1Cc1cc(C(F)(F)F)cc(C(F)(F)F)c1	inactive	
CC(=O)O[C@@H](c1ccccc1)c1cc(OCCN2CCCC2)c(C(N)=O)cn1	Active	
CCC(C)(C)C(=O)O[C@H]1C[C@@H](C)C=C2C=C[C@H](C)[C@H](CC[C@@H]3C[C@@H](O)CC(=O)O3)[C@H]21 [SIMVASTATIN]		Activity (HepG2 [3]): 12.1%; Activity (HepG2 [4]): 29.1%
CC(=O)O[C@H](c1ccccc1)c1cc(OCCO)c(C(N)=O)cn1	inactive	
CC(=O)O[C@@H](c1ccccc1)c1cc(OCCO)c(C(=O)N(C)C)cn1	inactive	
CC(=O)O[C@@H](c1ccccc1)c1cc(OCCN(C)C)c(C(N)=O)cn1	Active	Activity (HepG2 [2]): Non-Toxic
CC(=O)O[C@@H](c1ccccc1)c1cc(OCCN2CCSCC2)c(C(N)=O)cn1	Active	Activity (HepG2 [5]): 12.8%; Activity (HepG2 [6]): 14.8%; Activity (HepG2 [2]): Non-Toxic; Activity (HepG2 [7]): 30.2%; Activity (HepG2 [8]): Active; Activity (HepG2 [9]): Dose-Dependent Effect; Activity (HepG2 [10]): Non-Toxic
CC(=O)O[C@@H](c1ccccc1)c1cc(OCc2cc(C(F)(F)F)cc(C(F)(F)F)c2)c(C(N)=O)cn1	inactive	
CCOC(=O)COc1cc([C@@H](OC(C)=O)c2ccccc2)ncc1C(N)=O	Active	Activity (HepG2 [2]): Non-Toxic; Activity (HepG2 [8]): Active; Activity (HepG2 [10]): Non-Toxic
CC(=O)O[C@@H](c1ccccc1)c1cc(=O)c(C(N)=O)cn1CCN1CCCC1	Active	
CC(C)CC(=O)O[C@@H](c1ccccc1)c1cc(=O)c(C(N)=O)cn1CCO	inactive	
CC(=O)O[C@@H](c1ccccc1)c1cc(OCCO)c(C(N)=O)cn1	Active	Activity (HepG2 [8]): Active; Activity (HepG2 [10]): Non-Toxic
CC(=O)O[C@@H](c1ccccc1)c1cc(=O)c(C(N)=O)cn1CCN1CCCCC1	Active	
NC(=O)c1cn(CCO)c(-c2ccccc2)cc1=O	Active	Activity (HepG2 [2]): Non-Toxic
COCCn1cc(C(N)=O)c(=O)cc1[C@@H](OC(C)=O)c1ccccc1	inactive	
CC(=O)O[C@@H](c1ccccc1)c1cc(OCCN2CCOCC2)c(C(N)=O)cn1	Active	Activity (HepG2 [2]): Non-Toxic
NC(=O)c1cnc(Cc2ccccc2)cc1OCCO	Active	Activity (HepG2 [2]): Non-Toxic
